ABHD5-PLIN5 inh: inhibitors of human ABHD5-perilipin-5 interaction; Q00G26+Q8WTS1; Split G. princeps luciferase complementation, luminescence, 4 h; inhibition, % at 4 µM; 360,000 compounds, 0.78% hits; AID 602281;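 active = inhibition above the mean inhibition across every tested compound plus 3 SD, cut at about 22% in these data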
Beta2AR agonist: agonists of human beta-2 adrenergic receptor inducing internalization; Am2.2-beta2AR cells, FAP receptor internalization, flow cytometry; P07550; AID 504454; response, % (test concentration not listed); 340,000 compounds, 0.43% hits;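 active = response above a set limit, near 3 SD of response in nonfluorescent compounds, cut at about 42% in these data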
MC4R antagonist: human MC4R antagonism in cAMP assay; P32245; inhibition, % at 6.5 µM; MC4R-expressing cells, MTII-stimulated cAMP, LANCE TR-FRET; 360,000 compounds, 0.48% hits;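 active = inhibition above its plate's cutoff, the mean of tested wells on that plate plus 3 SD, cut at about 29% in these data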
Target sequence (P32245 whole entry, looked up): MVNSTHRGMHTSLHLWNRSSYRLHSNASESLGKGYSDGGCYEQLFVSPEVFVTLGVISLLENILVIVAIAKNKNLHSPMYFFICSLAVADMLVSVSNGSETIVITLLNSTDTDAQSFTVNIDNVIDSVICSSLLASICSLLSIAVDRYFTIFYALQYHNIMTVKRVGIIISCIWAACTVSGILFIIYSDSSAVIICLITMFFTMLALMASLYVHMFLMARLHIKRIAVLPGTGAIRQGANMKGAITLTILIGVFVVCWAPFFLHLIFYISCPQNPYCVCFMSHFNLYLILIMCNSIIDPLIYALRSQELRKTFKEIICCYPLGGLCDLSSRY
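System – human MC4R-expressing U2OS cells · Also added – Melanotan II · Dosing – one concentration, 6.5 µM nominal · Timing – 30-min compound, 1-h challenge, 1-h detection, room temperature · Measured by – Eu-cAMP/anti-cAMP TR-FRET, emission 671 nm · Replicates – singlicate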
MC4R ag barr: activates human MC4R beta-arrestin recruitment; U2OS MC4R beta-arrestin complementation, luminescence; percent of melanotan II response, DMSO zero; activation, % at 8.9 µM; 360,000 compounds, 0.98% hits; AID 540308;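 active = activation above a per-plate cutoff, the mean activation of sample wells on that plate plus 3 SD, cut at about 8% in these data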
PfGluPho inh: PfG6PD (Plasmodium falciparum) enzyme inhibition | 350,000 compounds, 0.78% hits | AID 504690 | inhibition, % at 20 µM | PfGluPho enzyme, NADPH resazurin-diaphorase fluorescence;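 active = inhibition reaching at least a set limit at 20 µM in the primary screen, cut at about 59% in these data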
U2OS cAMP counter: U2OS forskolin cAMP inhibition counter-screen. parental U2OS, LANCE TR-FRET. 1,600 compounds, 26% hits. AID 602193. shares compounds with MC4R antagonist. inhibition, % at 6.5 µM;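 active = mean inhibition over triplicates above the low-control well mean plus 3 SD, set per campaign, cut at about 13% in these data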;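 note: signal is single emission at 671 nm which falls as cellular cAMP rises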
MC4R antag conf: human MC4R cAMP antagonism confirmation. 1,600 compounds, 27% hits. MC4R-expressing cells, MTII-stimulated cAMP, TR-FRET. AID 602195. inhibition, % at 6.5 µM. shares compounds with MC4R antagonist; in the data active = inhibition above about 29%
Each line names hits and unclear results; the compound was inactive in the other large screens (follow-up assays come after a bar, where shown). The list is not random: actives were taken first. Their share in the collection is about 3%.

CN(C)c1ccc(NC(=O)CSc2nnc(-c3cnccn3)n2C)cc1	none
O=C(NCCN1CCOCC1)c1ccc(F)cc1	none
O=C(c1cc2cc(F)ccc2[nH]1)N1CCCC(Nc2ccc(F)cc2)C1 (configuration not stated)	none
NC(Cc1ccc(C(F)(F)F)cc1)c1csc(NC(=O)Nc2ccccc2Oc2ccccc2)n1 (configuration not stated)	none (no result: Beta2AR agonist, PfGluPho inh)
COC(=O)C(CC(C)C)NC(=O)/C=C/c1ccc(Cl)cc1 (configuration not stated)	MC4R antagonist 34.6 | U2OS cAMP counter inactive | MC4R antag conf inactive
O=C(/C=C/c1cccc([N+](=O)[O-])c1)NCCSCc1ccc(Cl)cc1Cl	none
COc1ccccc1N1CCN(C(=O)CCCNC(=O)Cn2cnc3sc(C)c(C)c3c2=O)CC1	MC4R antagonist 33 | U2OS cAMP counter inactive | MC4R antag conf inactive
CC(=O)OCCN(C)c1cc(SC(C)C)c2nonc2c1[N+](=O)[O-]	none
CCCCn1c(=O)[nH]c(=O)c2c1nc(-c1ccc(C#N)cc1)n2C1CCCC1	MC4R antagonist 28.5 | U2OS cAMP counter inactive | MC4R antag conf inactive
O=C(O)c1cc(-c2ccc3c(c2)OCO3)nc2ccc(Br)cc12	MC4R antagonist 37 | U2OS cAMP counter inactive | MC4R antag conf 30
CC(=O)Nc1sc2c(c1C#N)CCCCC2	none
Cn1c(SCC(=O)Nc2cccc(F)c2)nnc1-c1cc2ccccc2o1	MC4R antagonist 31 | U2OS cAMP counter inactive | MC4R antag conf inactive
CCOC(=O)C(C)(C)N(Cc1ccc(C)cc1)S(=O)(=O)c1ccc(Cl)c([N+](=O)[O-])c1	MC4R antagonist 31.5 | U2OS cAMP counter 19.9 | MC4R antag conf 52.0
O=C(NCc1cccnc1)C(=O)Nc1nc2ccccc2s1	MC4R antagonist 29.6 | U2OS cAMP counter inactive | MC4R antag conf inactive
O=C(OC1CCOC1=O)c1cc(-c2ccc(Cl)cc2)nc2ccccc12 (configuration not stated)	MC4R antagonist 35.1 | U2OS cAMP counter 17.4 | MC4R antag conf inactive
COc1ccc(N2CSC3=C(C#N)C(c4cccs4)CC(=O)N3C2)cc1 (configuration not stated)	none
Cc1cc(C(=O)COC(=O)c2ccccc2O)c(C)n1CC1CCCO1 (configuration not stated)	none
Nc1nc(Sc2ccc(C(F)(F)F)cn2)n[nH]1	MC4R antagonist 30.2 | U2OS cAMP counter inactive | MC4R antag conf inactive
Cn1c(-c2ccccc2)n[nH]c1=S	MC4R antagonist 32.7 | U2OS cAMP counter inactive | MC4R antag conf inactive
CC(C)C(C(=O)NCC1CCCO1)N(C(=O)CNS(=O)(=O)c1ccccc1)C1CCCCC1 (configuration not stated)	none
Cc1cccc(C)c1NC(=O)COC(=O)COc1ccc2c(C)cc(=O)oc2c1	none
CC(C)NC(=O)N(C)C[C@@H]1OCc2cnnn2CCCC(=O)N([C@@H](C)CO)C[C@H]1C	none (no result: Beta2AR agonist)
Cc1cccc(-c2ncc(CN3CCN(CCC(C)C)C(CCO)C3)cn2)c1 (configuration not stated)	none
COCCCNc1ccn2nc(-c3ccc(Cl)cc3)cc2n1	none (no result: Beta2AR agonist, PfGluPho inh)
O=C(O)c1cc(-c2cccnc2)nc2ccc(Br)cc12	MC4R antagonist 49 | U2OS cAMP counter 42 | MC4R antag conf 68
COCCN(CCOC)Cc1cc(=O)oc2cc(C)c(C)cc12	none (no result: Beta2AR agonist, MC4R antagonist, MC4R ag barr, PfGluPho inh)
O=C(COC(=O)/C=C/c1ccc(Cl)cc1Cl)NCCC1=CCCCC1	none
OC(c1ccccc1)c1nc(-c2cc(F)cc(F)c2)cs1 (configuration not stated)	none (no result: Beta2AR agonist, PfGluPho inh)
O=C(O)c1cccc(S(=O)(=O)Nc2ccccc2-c2ccccc2)c1	MC4R antagonist 29 | U2OS cAMP counter inactive | MC4R antag conf inactive
COC(=O)c1[nH]c2ccccc2c1NC(=O)C(C)N1CC(C)OC(C)C1 (configuration not stated)	none
COc1ccc(CC(N)c2csc(NC(=O)Nc3ccc(OC)cc3)n2)cc1 (configuration not stated)	none (no result: Beta2AR agonist, PfGluPho inh)
COc1cccc(Nc2nc(-c3sc(C)nc3C)cs2)c1	MC4R antagonist 29 | U2OS cAMP counter inactive | MC4R antag conf inactive
COc1ccc(OC)c(S(=O)(=O)N(C)CC(=O)N2CCOCC2)c1	none
CS(=O)(=O)c1ccc(Cl)c(NC(=O)CSc2nc3ccccc3c(=O)n2CCCN2CCOCC2)c1	MC4R antagonist 31.5 | U2OS cAMP counter inactive | MC4R antag conf inactive
COc1cc(-c2cc(C(=O)Nc3ccc(C)c(S(=O)(=O)N4CCOCC4)c3)c3ccccc3n2)cc(OC)c1OC	MC4R antagonist 31.6 | U2OS cAMP counter inactive | MC4R antag conf inactive
CCOC(=O)CC(=O)NC(C)(C)CCCCC(C)(C)NC(=O)CC(=O)OCC	MC4R antagonist 29 | U2OS cAMP counter inactive | MC4R antag conf inactive
COCCNC(=O)CSc1ccc(-c2nc3ccccc3[nH]2)cn1	none
COc1ccc(NC(=S)N2CCN(C(c3ccccc3)c3ccccc3)CC2)cc1OC	MC4R antagonist 29.0 | U2OS cAMP counter inactive | MC4R antag conf inactive
COc1ccccc1CNC(=O)CCNS(=O)(=O)c1ccc2c(c1)CC(C)N2C(C)=O (configuration not stated)	none
CC(C)C(CO)NC(=O)CC(=O)NC(CO)C(C)C (configuration not stated)	MC4R antagonist 29.9 | U2OS cAMP counter inactive | MC4R antag conf inactive
COc1ccc(C(=O)/C=C/C(=O)N(CC(=O)NC2CCCCC2)Cc2ccccc2OC)c(O)c1	Beta2AR agonist 95, MC4R antagonist 48 | U2OS cAMP counter inactive | MC4R antag conf inactive
Cc1ccc(CC2C(=O)N(c3ccccc3)C(=O)C2C)cc1 (configuration not stated)	MC4R antagonist 32.5 | U2OS cAMP counter inactive | MC4R antag conf inactive
O=C(O)c1cnn(-c2nc(-c3ccc(Cl)c(Cl)c3)cs2)c1C(F)(F)F	MC4R antagonist 52 | U2OS cAMP counter inactive | MC4R antag conf inactive
O=S(=O)(Cc1cc(Cl)nc(-c2ccncc2)n1)c1ccccc1	MC4R antagonist 42 | U2OS cAMP counter inactive | MC4R antag conf inactive
Cc1ccc(Sc2ncccc2C(=O)NCC(c2ccc(F)cc2)N2CCOCC2)cc1C (configuration not stated)	none
O=C(Cc1ccc(F)cc1)NCCc1cnc[nH]1	MC4R antagonist 31.5 | U2OS cAMP counter inactive | MC4R antag conf inactive
Fc1ccc(NC(=S)Nc2ccc3nccnc3c2)cc1	MC4R antagonist 36 | U2OS cAMP counter inactive | MC4R antag conf inactive
CC(C)Sc1cc(Cl)nc(NC(=O)Nc2ccccc2)n1	MC4R antagonist 30.6 | U2OS cAMP counter 17.0 | MC4R antag conf 39.5
COc1ccccc1CCC(=O)Nc1cccc(S(=O)(=O)N2CCOCC2)c1	none
